Results from ChEMBL document CHEMBL3808338, “Combined inhibition of the EGFR/AKT pathways by a novel conjugate of quinazoline with isothiocyanate” (Eur J Med Chem, 2016).
Activity calls are given as the source filed them. The rule behind the calls is not given here.

Assays:
A-431 [1] = test: Induction of apoptosis in human A431 cells assessed as DNA fragmentation at 2 uM after 24 hrs by ELISA analysis; type: functional
Procedure, shortened: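 A431 cells seeded at 5x10³ cells/well, then exposed to compound for 24 h at 37°C, 5% CO₂. Nucleosomal DNA fragmentation in lysate supernatants quantified by sandwich ELISA with anti-histone-biotin and anti-DNA-peroxidase antibodies and ABTS substrate (20 min), read at 405 nm. Expressed as fold increase, treated over untreated absorbance.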

[2] = target: T1, Epidermal growth factor receptor (Homo sapiens, UniProt P00533); test: Inhibition of EGFR-TK in human A431 cell lysate assessed as reduction in EGF stimulated kinase activity after 60 mins using biotinylated peptide substrate by ELISA; type: cell-based, A-431
A-431 [3] = test: Antiproliferative activity against human A431 cells assessed as cell growth inhibition after 72 hrs by MTT assay; type: functional, cell-based; settings: A-431, 72 h
Procedure, shortened: (§1)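 A431 or HaCaT cells seeded at 1x10⁴ cells/well, incubated 24 h, then exposed to 0.03-30 µM for 72 h at 37°C, 5% CO₂. MTT (5 mg/ml in PBS) for 4 h after a PBS wash, formazan dissolved in isopropanol, read at 405 nm. Viability expressed as % of untreated cells; IC₅₀ taken from at least three independent dose-response curves.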

HaCaT = test: Antiproliferative activity against human HaCaT cells assessed as cell growth inhibition after 72 hrs by MTT assay; type: functional, cell-based; procedure, shortened: as §1
[4] = target: T1, Epidermal growth factor receptor; test: Inhibition of EGFR-TK in human A431 cell lysate assessed as reduction in EGF stimulated kinase activity at 20 uM after 60 mins using biotinylated peptide substrate by ELISA; type: cell-free; settings: A-431
Procedure, shortened: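 A431 cells seeded at 4x10⁶ per 100-mm dish and stimulated with EGF (100 nM) for 60 min with or without compound. Tyrosine kinase activity in lysates measured by direct colorimetric ELISA using a biotinylated peptide substrate and an anti-phosphotyrosine-HRP antibody.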

[5] = Antiproliferative activity against human HGF assessed as cell growth inhibition at 30 uM after 72 hrs by MTT assay; settings: HGF cells, read-out: GI
Procedure, shortened: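 Gingival fibroblasts were grown from healthy-donor biopsies of permanent molars in DMEM/F12 with 10% FCS, then seeded at 1x10⁴ cells/well. After 24 h, cells were treated for 72 h at 37°C, 5% CO₂. Read-out was MTT with isopropanol solubilization at 405 nm, expressed as % of untreated cells.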

[6] = target: T1, Epidermal growth factor receptor; settings: A-431, 2 uM
A-431 [7] = test: Effect on total Akt levels in human A431 cells after 2 hrs by ELISA analysis; type: cell-based; settings: a-431, 2 h
[8] = Chemical stability of the compound in phosphate buffer assessed as degradation at 2 uM at pH 7.2 after 0.5 to 24 hrs by HPLC analysis; type: physicochemical; settings: pH 7.2, 2 µM
Procedure, shortened: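 Test solutions (2 µM) made from a 1 mg/mL DMSO stock diluted into pH 7.2 phosphate buffer and held at 37°C. Aliquots analysed by HPLC with diode-array detection on a phenyl-hexyl column at 0, 0.5, 2, 4 and 24 h.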

[9] = target: T1, Epidermal growth factor receptor; settings: A-431, 10 uM

T1 sequence (P00533 whole entry): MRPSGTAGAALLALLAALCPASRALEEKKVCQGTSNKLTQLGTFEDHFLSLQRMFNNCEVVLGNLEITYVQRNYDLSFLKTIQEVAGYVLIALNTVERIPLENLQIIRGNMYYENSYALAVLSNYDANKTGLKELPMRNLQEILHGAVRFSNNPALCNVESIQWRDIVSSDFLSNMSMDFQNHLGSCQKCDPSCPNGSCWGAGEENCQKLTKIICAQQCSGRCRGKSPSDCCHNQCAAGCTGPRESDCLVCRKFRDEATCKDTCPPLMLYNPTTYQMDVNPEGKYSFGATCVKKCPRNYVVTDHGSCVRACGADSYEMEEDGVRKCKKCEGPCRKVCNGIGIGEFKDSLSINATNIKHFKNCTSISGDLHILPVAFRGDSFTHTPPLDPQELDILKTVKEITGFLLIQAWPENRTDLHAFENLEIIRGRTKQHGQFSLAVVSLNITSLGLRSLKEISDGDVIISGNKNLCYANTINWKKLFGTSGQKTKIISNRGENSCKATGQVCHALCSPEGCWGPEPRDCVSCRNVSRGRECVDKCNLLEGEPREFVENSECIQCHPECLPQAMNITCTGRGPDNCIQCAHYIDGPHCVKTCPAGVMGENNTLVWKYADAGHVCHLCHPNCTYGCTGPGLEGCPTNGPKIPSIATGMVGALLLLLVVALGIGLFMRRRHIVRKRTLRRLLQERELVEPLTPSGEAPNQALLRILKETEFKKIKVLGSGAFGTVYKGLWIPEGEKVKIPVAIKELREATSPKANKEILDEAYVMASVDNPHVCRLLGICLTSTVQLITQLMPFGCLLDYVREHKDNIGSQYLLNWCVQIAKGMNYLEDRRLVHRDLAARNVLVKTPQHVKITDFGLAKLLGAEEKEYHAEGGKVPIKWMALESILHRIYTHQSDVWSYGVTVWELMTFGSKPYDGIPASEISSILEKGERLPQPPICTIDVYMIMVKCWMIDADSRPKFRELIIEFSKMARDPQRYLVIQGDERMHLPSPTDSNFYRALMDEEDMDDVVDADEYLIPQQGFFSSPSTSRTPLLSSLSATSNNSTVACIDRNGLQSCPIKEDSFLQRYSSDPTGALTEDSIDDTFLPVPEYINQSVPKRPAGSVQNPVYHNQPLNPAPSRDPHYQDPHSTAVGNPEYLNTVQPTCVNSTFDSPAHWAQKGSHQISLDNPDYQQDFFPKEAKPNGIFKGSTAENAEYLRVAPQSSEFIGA

| IC50 (A-431 [3]) [µM] | inhibition [4] [%] | Compound | Activity (A-431 [1]) [%] | IC50 (HaCaT) [µM] | inhibition at 72 h, 30 µM [5] [%] | further results |
| --- | --- | --- | --- | --- | --- | --- |
| 2.04 |  | S=C=Nc1ccc2ncnc(Nc3cccc(Br)c3)c2c1 | 40 | 2.62 | < 50 | inhibition [6]: Active; Activity (A-431 [7]): Non-toxic; IC50 [2]: 0.88 µM; Stability [8]: Stable; inhibition [9]: 89% |
| 16.1 | < 50 | O=C(CCCCCCN=C=S)Nc1ccc2ncnc(Nc3cccc(Br)c3)c2c1 |  | 17.3 |  |  |
| 17.1 | < 50 | O=C(CCN=C=S)Nc1ccc2ncnc(Nc3cccc(Br)c3)c2c1 |  | 18.9 |  |  |
| 17.1 | < 50 | O=C(CCCN=C=S)Nc1ccc2ncnc(Nc3cccc(Br)c3)c2c1 |  | 16.3 | < 50 |  |

The next lines start with the molecule.

| Compound | IC50 (A-431 [3]) [µM] | inhibition [4] [%] | Activity (A-431 [1]) [%] | IC50 (HaCaT) [µM] | inhibition at 72 h, 30 µM [5] [%] | further results |
| --- | --- | --- | --- | --- | --- | --- |
| CC[C@@]1(O)C(=O)OCc2c1cc1n(c2=O)Cc2cc3ccccc3nc2-1 [CAMPTOTHECIN] |  |  | 65 |  |  |  |
| C[S+]([O-])CCCCN=C=S (centres undefined) [SULFORAPHANE] | 15.8 |  |  |  |  | IC50 [2]: 9 µM |
| O=C(CCCCN=C=S)Nc1ccc2ncnc(Nc3cccc(Br)c3)c2c1 | 16.3 | < 50 |  | 18.2 |  |  |
| Nc1ccc2ncnc(Nc3cccc(Br)c3)c2c1 | 11.1 |  |  | 14.3 | < 50 |  |
| O=C(CCCCCN=C=S)Nc1ccc2ncnc(Nc3cccc(Br)c3)c2c1 | 14.4 | < 50 |  | 16.5 | < 50 | Stability [8]: Stable |
| C=CC(=O)Nc1ccc2ncnc(Nc3cccc(Br)c3)c2c1 |  |  | 48 |  |  |  |
